Assay outcomes (PubChem BioAssay)
RanGTP-Impb inh – disruptors of Ran-importin-beta complex formation – biochemical, FRET, CFP-Ran, YFP-importin-beta, homogeneous, primary screen; cell-free CFP-Ran/YFP-importin-beta FRET ratio; inhibition, % (concentration not given with the values); hit rate 1.1% among 300,000; AID 2216;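 active = more than half of the replicate wells show a fall in the fluorescence ratio signal beyond about 16%, limit read from the data, passing the limit was not always enough; inconclusive = exactly half of the replicate wells pass the set limit; inactive = fewer than half of replicates pass the limit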
Runt-CBFb FRET – blocks binding of human RUNX1 Runt domain to CBFb. Q01196+Q13951. Cerulean-Runt/Venus-CBFb FRET ratio 530/480, 1 h. inhibition, % at 20 µM. hit rate 0.46% among 220,000. AID 1496;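 active = inhibition over about 50% at 20 µM in the single-dose screen, limit read from the data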
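Measured by: fluorescence energy transfer, 422 nm excitation, 530/480 nm emission; Assay system: Cerulean-Runt domain; Medium: Tris pH 7.5 buffer with BSA; Measure: loss of energy transfer signal; Controls: 5 µM unlabeled CBFb as full-inhibition high control; Incubation: protein complex preformed 1 h, compound exposure 1 h, room temperature, dark.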
LANA-H2B inh – blocks KSHV LANA binding to histone H2A/H2B. inhibition, % (test concentration not listed). cell-free LANA-H2A/H2B peptide, fluorescence polarization. hit rate 0.6% among 320,000. Q9QR71. AID 2629; in the data active = inhibition mostly above about 10%, no sharp cut-off; inactive = mostly below about 6.7%
Target sequence (Q9QR71 whole entry, looked up): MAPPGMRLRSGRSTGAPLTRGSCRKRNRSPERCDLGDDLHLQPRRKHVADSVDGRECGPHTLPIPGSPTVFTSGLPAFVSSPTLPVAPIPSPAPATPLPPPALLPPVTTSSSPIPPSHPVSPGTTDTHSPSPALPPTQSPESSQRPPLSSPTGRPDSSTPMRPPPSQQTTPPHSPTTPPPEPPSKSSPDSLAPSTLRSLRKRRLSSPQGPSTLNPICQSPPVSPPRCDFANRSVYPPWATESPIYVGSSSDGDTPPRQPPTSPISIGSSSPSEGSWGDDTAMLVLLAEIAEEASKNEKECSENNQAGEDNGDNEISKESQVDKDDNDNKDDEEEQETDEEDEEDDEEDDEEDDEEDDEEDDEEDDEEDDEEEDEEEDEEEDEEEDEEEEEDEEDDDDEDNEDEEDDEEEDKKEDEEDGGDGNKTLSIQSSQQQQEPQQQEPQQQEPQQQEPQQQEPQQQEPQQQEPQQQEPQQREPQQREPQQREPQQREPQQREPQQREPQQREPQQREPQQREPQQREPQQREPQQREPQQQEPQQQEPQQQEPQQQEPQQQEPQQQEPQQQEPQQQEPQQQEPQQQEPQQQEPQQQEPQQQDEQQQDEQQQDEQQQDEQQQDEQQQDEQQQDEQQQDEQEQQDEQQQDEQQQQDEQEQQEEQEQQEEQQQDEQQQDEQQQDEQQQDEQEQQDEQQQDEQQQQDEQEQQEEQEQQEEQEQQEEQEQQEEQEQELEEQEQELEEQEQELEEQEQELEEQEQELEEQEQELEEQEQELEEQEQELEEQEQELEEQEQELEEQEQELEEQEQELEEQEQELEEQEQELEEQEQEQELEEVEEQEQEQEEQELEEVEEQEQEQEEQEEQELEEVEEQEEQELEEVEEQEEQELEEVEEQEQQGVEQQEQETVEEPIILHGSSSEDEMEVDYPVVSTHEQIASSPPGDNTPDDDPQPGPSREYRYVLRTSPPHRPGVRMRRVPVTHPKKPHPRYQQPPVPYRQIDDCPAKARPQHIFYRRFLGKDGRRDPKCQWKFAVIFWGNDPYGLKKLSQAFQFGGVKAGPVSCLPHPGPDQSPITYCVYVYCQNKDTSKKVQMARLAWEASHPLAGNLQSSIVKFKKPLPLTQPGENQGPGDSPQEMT
Runt-SMMHC FRET – Runt domain-CBFb-SMMHC interaction inhibition; inhibition, % at 20 µM; AID 1434; Cerulean-Runt/Venus-CBFb-SMMHC FRET ratio 530/480, 1 h; hit rate 0.74% among 220,000;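 active = mean inhibition across duplicate retests at 20 µM reaching about 50%, limit read from the data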;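 note: inhibitors lower the FRET ratio by blocking Runt binding to CBFb-SMMHC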
MEX-5 binding – C. elegans MEX-5 TCR-2 RNA binding activity. MEX-5/FITC-TCR2 RNA binding, fluorescence polarization; hits give low values. Q9XUB2. hit rate 0.38% among 300,000. activity score (negative = inhibition of binding), % at 10 µM;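 active = inhibition past about -25% in most replicates, and total fluorescence under double the plate's negative control median, limit read from the data; inconclusive = replicates evenly split on the limit, or fluorescence at least double controls; inactive = too little inhibition in most replicates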
EBV gp42 inh – EBV gp42 inhibition. Q1HVG2. Fluorescence polarization binding assay, mP read-out. inhibition, % (tested at 21.74 µM). hit rate 0.42% among 220,000; in the data active = inhibition above about 50%
Numbers stand for hits; . = inactive; ? = inconclusive; / = no result given. An excerpt weighted towards active compounds, which were near 2.4% of everything screened.

SMILES | RanGTP-Impb inh | Runt-CBFb FRET | LANA-H2B inh | Runt-SMMHC FRET | MEX-5 binding | EBV gp42 inh
Cc1ccc2nc3c(cc2c1)c(NC(=O)c1cccnc1)nn3C | 29 | . | . | . | . | .
O=C(C[C@@H]1C/C=C/CCCC(=O)O[C@H](c2ccccc2)CNC1=O)N[C@H](CO)Cc1ccccc1 | / | / | 10 | / | / | /
Cc1cc(C)c2c(n1)nn1c(NCCOCCO)cc(C)nc21 | 38 | . | . | 72 | . | .
Clc1ccc(N=c2ssnc2Cl)cc1 | . | . | . | . | / | .
CN(C(=O)COc1ccc(Cl)cc1Br)C1CCCCC1 | . | / | 53 | / | . | /
COc1cc(C)ccc1OCc1cc(C(=O)N2CCC(c3ccc(F)cc3)C2)no1 (configuration not stated) | . | / | . | / | . | /
CCOC(=O)C1=C(C)OC(N)=C(C#N)C1c1ccc(O)c(OC)c1 (configuration not stated) | . | . | . | . | -40 | .
O=C(Nc1ccc(S(=O)(=O)Nc2cnc3ccccc3n2)cc1)c1cc(F)c(F)cc1Cl | . | / | 22 | / | . | /
Cn1c(=O)n(C)c2cc(/C=N/NC(=O)c3ccncc3)ccc21 | . | . | . | . | . | .
Oc1ccccc1OCc1nc2ccccc2s1 | . | . | . | . | . | .
COc1ccc(S(=O)(=O)N(n2c(C)nnc2-n2nc(C)cc2C)S(=O)(=O)c2ccc(OC)cc2)cc1 | . | . | . | . | . | .
O=C1C([N+](=O)[O-])=C(O)c2cccc3cccc1c23 | . | / | . | / | -40 | /
CCOc1ccc(NC(=O)NC2CCS(=O)(=O)C2)cc1 (configuration not stated) | . | / | . | / | . | /
O=c1c2ccccc2nc(-c2ccccc2)n1CCN1CCOCC1 | . | . | . | . | . | .
CCCCc1cc(=O)oc2cc(OCc3nn[nH]n3)c(Cl)cc12 | . | . | . | . | . | .
S=c1[nH]nc(-c2ccc(Cl)cc2Cl)n1-c1ccc(Cl)cc1 | . | / | 45 | / | . | /
Nc1ccc(C#Cc2ccc3oc4ccccc4c(=O)c3c2)cc1 | . | / | . | / | . | /
O=C(Cc1ccc(S(=O)(=O)N2CCOCC2)s1)Nc1ccccc1N1CCCC1 | 19 | / | . | / | . | /
O=C(O)COc1ccccc1/C=N/NC(=O)CSc1nnc(-c2ccc(Cl)cc2)n1C1CCCCC1 | . | . | . | . | . | .
CCn1c2ccccc2c(=O)c2ccccc21 | 145.1 | . | . | 91.1 | -28.1 | .
CN(C(=O)c1ccc(Oc2ccc([N+](=O)[O-])cc2)cc1)C1CCCCC1 | . | / | . | / | . | /
Cc1sc(NC(=O)COc2ccccc2)c(C#N)c1-c1ccccc1 | . | . | . | . | . | .
C[C@H]1C=C(C(=O)NC2CC2)O[C@@H](OCc2ccc(CO)cc2)C1 | ? | . | . | . | . | .
COCCCn1c(=NC(C)=O)c(C#N)cc2c(=O)n3cccc(C)c3nc21 | 82 | 57 | . | 82 | . | .
CN(CC1CCCN(CCc2ccccc2F)C1)C(=O)c1ccoc1 (configuration not stated) | . | / | . | / | . | /
SMILES | RanGTP-Impb inh | Runt-CBFb FRET | LANA-H2B inh | Runt-SMMHC FRET | MEX-5 binding | EBV gp42 inh
NS(=O)(=O)c1ccc(Nc2nc(-c3ccc(O)cc3O)cs2)cc1 | . | . | . | . | -45 | .
Cc1ccccc1NC1=C/C(=N\S(=O)(=O)c2ccc(C(=O)O)cc2)c2ccccc2C1=O | . | / | . | / | . | /
CC1CCN(C(=O)CSc2nnc(-c3cc4ccccc4cc3O)n2Cc2ccco2)CC1 | 39.4 | . | . | . | . | .
COc1cc(C=C2C(=O)c3ccccc3C2=O)cc(OC)c1OC | . | . | . | . | -54 | 95
CCN(CC)Cc1cc(O)c(CN(CC)CC)cc1O | . | . | / | . | -39 | .
Cc1cc2oc(=O)c3c(c2cc1OC(=O)c1ccco1)CCCC3 | . | . | . | . | . | .
c1ccc2c(c1)CCCN2Cc1nnc2n1CCCCC2 | . | . | 59 | . | . | .
O=C(/C=C/c1cn(CC(O)CN2CCCCC2)c2ccccc12)c1ccccc1 (configuration not stated) | . | . | / | . | . | .
CCn1c(=N)c(C(=O)NCc2cccnc2)cc2c(=O)n3cccc(C)c3nc21 | / | . | / | 61.3 | / | /
Cc1ccc2c(c1)c1ncnc(N3CCOCC3)c1n2C | . | . | . | . | . | /
COc1cccc(C#Cc2c(C=O)n(C)c3ccccc23)c1 | / | / | . | / | / | /
CC1CCCCC1NC(=O)COC(=O)COc1ccccc1F (configuration not stated) | / | / | . | / | / | /
c1ccc(COC(CN2CCCCCC2)CN2CCCCCC2)cc1 | . | . | . | . | . | .
O=c1[nH]c2c(s1)C=Nc1ccccc1N2 | . | . | 37.8 | . | -72.3 | 118.9
COc1cccc(COc2cc3ccccc3nc2C)c1 | . | . | . | . | . | .
Cc1ccc(NC(=O)COC(=O)CN2C(=O)NC3(CCCC3)C2=O)cc1S(=O)(=O)N(C)C | . | . | . | . | . | .
C=CC[C@H](CC(=O)NCCO)C(=O)N[C@@H](COC(=O)[C@@H](CC=C)CC(=O)OC(C)(C)C)Cc1c[nH]c2ccccc12 | / | / | . | / | / | /
COc1ccc(-c2nc3ccccc3c(=O)n2CCCN2CCOCC2)cc1 | . | . | 15.9 | . | . | .
CC(C)(C)OC(=O)C[C@@H]1C/C=C\C[C@@H](CC(=O)N(CCO)Cc2ccccc2)C(=O)NC[C@H](c2ccccc2)OC1=O | / | / | . | / | / | /
O=S(=O)([N-]c1nc2ccccc2nc1-n1cc[n+](Cc2ccccc2)c1)c1ccccc1 | ? | . | . | . | . | .
CCc1ccc(C2=CC(c3cc(Br)ccc3F)n3ncnc3N2)cc1 (configuration not stated) | / | . | . | 75.1 | / | .
CCC(C)NC(=O)CC(NS(=O)(=O)c1ccc(NC(C)=O)cc1)C(C)C (configuration not stated) | . | . | . | . | . | .
COc1ccc(OC)c(NC(=O)CCOc2cccc(C)c2)c1 | . | / | . | / | . | /
